Measurements reported in article PMC5469400 (Drug Metabolism and Disposition, 2017).

Columns and labels:
[1] = wells in the absence of cells, concentration monitored over 24 hours
[2] = cited from earlier work
[3] = system: acute phase proteins (APPs); test: iTRAQ 8plex quantitation of acute phase proteins in conditioned medium; format: cell-based, human; settings: day 7; normalized to untreated control; drug 440 μM DCF, LPS 1 µg/ml
Method in brief: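 Day 7 conditioned medium from perfused human hepatocyte–Kupffer cell cocultures treated with test compound (440 μM), LPS (1 µg/ml) or both. Albumin depleted; 100 μg protein reduced (2 mM TCEP, 37°C, 30 min), blocked (10 mM MMTS, 1 h) and trypsin-digested (1:40 w/w, 37°C overnight). Peptides iTRAQ-8plex labelled (3 h, RT), then C18-cleaned. Values are ln2 ratios versus untreated control (combined treatment versus LPS).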

[4] = system: bile acid production in 3D liver coculture; test: Bile acids in culture medium by LC-MS; format: cell-based, human; settings: for level of GCA after 48 h / level of cholic acid after 48 h / level of glycochenodeoxycholic acid 3-glucuronide after 48 h / level of glycochenodeoxycholic acid after 48 h / level of taurocholic acid after 48 h: 0 μM DCF = 100, relative EIC
Method in brief: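 Perfused LiverChip cocultures of cryopreserved primary human hepatocytes and Kupffer cells (10:1, 600,000 cells/well) in WEM with 100 nM hydrocortisone. Test compound in DMSO (0.5% v/v final) or LPS 1 µg/ml added from day 5, refreshed at 48 h medium changes. d5-GCA internal standard added before extraction. Bile acids in medium at 48 h by accurate MS peak area (EIC%) relative to vehicle = 100. Mean of two technical replicates.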

[5] = system: primary human hepatocyte and Kupffer cell cocultures; test: Albumin secretion; format: cell-based; settings: high DCF concentrations (>50×), measured 48 hours after each dose
Method in brief: (§1)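 Cryopreserved primary human hepatocytes and Kupffer cells (10:1, 600,000 cells/well) were cocultured in perfused LiverChip scaffolds (1.0 µl/s), with hydrocortisone-containing (100 nM) WEM from day 3. Test compound in DMSO (0.5% v/v final) was given from day 5 and redosed at each 48-hour medium change, ±LPS 1 µg/ml. Medium was sampled 48 hours after each dose for albumin (ELISA) and LDH activity; n = 3, S.D.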

[6] = DCF clearance / PK in the LiverChip, one-compartment model; format: in vitro ADME; settings: human
[7] = system: primary hepatocyte–Kupffer cell cocultures; test: WST-1 cell viability in the LiverChip, repeat dosing; format: cell-based; settings: Homo sapiens, read-out: IC50 (cell viability, WST-1)
Method in brief: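 Perfused LiverChip cocultures of cryopreserved primary human hepatocytes and Kupffer cells (10:1, 600,000 cells/well; post-thaw viability >85%). Test compound in DMSO (0.5% v/v final) dosed from day 5. Medium and fresh compound replaced every 48 h. Viability measured by WST-1; mean of two replicates.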

[8] = system: proteins in hepatocyte-Kupffer cell coculture medium; test: Shotgun proteomics of secreted proteins, spectral counting; format: cell-based, human; settings: 440 μM DCF
Method in brief: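 Perfused hepatocyte–Kupffer cell coculture medium was collected from control and 440 μM test compound cultures on days 5 and 7 and depleted of albumin. Proteins were taken up in 8 M urea/50 mM ABC with ProteaseMAX, reduced with DTT (56°C, 30 min) and alkylated with IAA (30 min, room temperature, dark). Fractions were cleaned on C18, analysed by shotgun LC-MS/MS and quantified by spectral counting.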

[9] = system: primary human hepatocyte and Kupffer cell cocultures; test: LDH release in the LiverChip; format: cell-based
Method in brief: as §1

[10] = system: coculture of hepatocytes and Kupffer cells (10:1); test: Extrapolation of in vitro DCF clearance to predicted hepatic clearance; format: in vitro ADME, human

## O=C(O)Cc1ccccc1Nc1c(Cl)cccc1Cl [DCF, diclofenac]
[1]
  binding to the LiverChip components: no detectable binding
[2]; human, ref http://www.capkr.man.ac.uk
  in vivo plasma clearance: 3.8 ml/min per kilogram
[2]; recommended dose of DCF in humans
  Cmax: 4.4 µM
[3]
  ln2 iTRAQ value, Haptoglobin: 0.5
  ln2 iTRAQ value, α1 antiproteinase: 1.0
  ln2 iTRAQ value, α2 macroglobulin: −1.0
[4]; 0, 44, 110, 220 and 440 µM DCF
  DCF-induced toxicity as assessed by suppression of GCA production: continuous dose-response relationship
[4]; 110 μM DCF
  level of GCA after 48 h: 57%
  level of cholic acid after 48 h: 66%
  level of glycochenodeoxycholic acid 3-glucuronide after 48 h: 69%
  level of glycochenodeoxycholic acid after 48 h: 50%
  level of taurocholic acid after 48 h: 77%
[4]; 440 μM DCF
  level of GCA after 48 h: 2%
  level of cholic acid after 48 h: 12%
  level of glycochenodeoxycholic acid 3-glucuronide after 48 h: 14%
  level of glycochenodeoxycholic acid after 48 h: 15%
  level of taurocholic acid after 48 h: 10%
[5]
  albumin secretion: declined after a single dose
[6]
  half-life at 4.4 µM: 14.6 h
[7]
  IC50: 227 µM
[8]; day 5
  number of proteins different between control and DCF-treated samples: 13 proteins
[8]; day 7
  number of additional proteins elevated, not identified in the control: 68 proteins
[9]; high DCF concentrations (>50×), measured 48 hours after each dose
  LDH release: became more pronounced after the second dose
[10]
  underprediction of predicted CLh versus in vivo plasma clearance: < 7 fold

## lipopolysaccharide [LPS]
[3]
  ln2 iTRAQ value, Amyloid β A4 protein isoform b: −1.7
  ln2 iTRAQ value, Angiotensinogen: 3.7
  ln2 iTRAQ value, Ceruloplasmin: 3.8
  ln2 iTRAQ value, Complement component C3: 5.1
  ln2 iTRAQ value, Haptoglobin: 3.8
  ln2 iTRAQ value, Hypothetical protein: 3.9
  ln2 iTRAQ value, Leucine-rich α2-glycoprotein: 2.8
  ln2 iTRAQ value, Liver carboxylesterase 1 isoform a: 2.4
  ln2 iTRAQ value, Retinol binding protein 4: 5.0
  ln2 iTRAQ value, Serum albumin: 3.9
  ln2 iTRAQ value, Transferrin: 3.0
  ln2 iTRAQ value, Transthyretin: 1.3
  ln2 iTRAQ value, Vitamin D binding protein: 2.1
  ln2 iTRAQ value, α1-acid glycoprotein 1: 7.0
  ln2 iTRAQ value, α1-acid glycoprotein 2: 5.0
  ln2 iTRAQ value, α1-antitrypsin: 4.2
  ln2 iTRAQ value, α1 antiproteinase: 4.2
  ln2 iTRAQ value, α2-HS glycoprotein: 1.5
[4]; LPS alone, DCF, LPS plus DCF
  effect of LPS together with DCF on drug toxicity (bile acid production): synergistic effect
[9]; gross markers of functionality and cell death, LPS 1 µg/ml
  effect of LPS codosing on toxicity profile of DCF: does not significantly change the toxicity profile
